Results as given in ChEMBL document CHEMBL4346653, “A2B Adenosine Receptor Antagonists with Picomolar Potency” (J Med Chem, 2019).

Key:
[1] = target: T1, Adenosine receptor A1 (Homo sapiens, UniProt P30542); test: Displacement of [3H]CCPA from recombinant human A1 adenosine receptor expressed in CHO cell membranes measured after 90 mins in presence of adenosine deaminase by liquid scintillation counting method
T1 sequence (P30542 whole entry): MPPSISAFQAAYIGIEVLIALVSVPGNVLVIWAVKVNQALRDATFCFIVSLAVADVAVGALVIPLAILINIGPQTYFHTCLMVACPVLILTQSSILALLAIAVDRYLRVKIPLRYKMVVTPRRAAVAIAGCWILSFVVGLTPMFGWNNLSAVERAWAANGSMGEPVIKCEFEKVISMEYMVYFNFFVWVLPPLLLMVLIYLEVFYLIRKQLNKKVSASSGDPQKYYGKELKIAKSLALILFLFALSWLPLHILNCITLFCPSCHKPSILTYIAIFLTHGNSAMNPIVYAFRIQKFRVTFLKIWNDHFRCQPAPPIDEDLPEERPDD
Outline: (§1)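 Competition binding on membranes of cells recombinantly expressing the human receptor (CHO or HEK cells), with tritiated radioligand per subtype: [3H]PSB-603 for A2B, [3H]MSX-2 for A2A, [3H]CCPA for A1, [3H]PSB-11 for A3. Ki ± SEM from n = 3, some from extrapolated curves. Weak binders are reported as % inhibition of radioligand binding at 1 μM.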

[2] = target: T2, Adenosine receptor A3 (Homo sapiens, UniProt P0DMS8); test: Displacement of [3H]PSB-11 from recombinant human A3 adenosine receptor expressed in CHO cell membranes measured after 45 mins in presence of adenosine deaminase by liquid scintillation counting method; outline: as §1
T2 sequence (P0DMS8 whole entry): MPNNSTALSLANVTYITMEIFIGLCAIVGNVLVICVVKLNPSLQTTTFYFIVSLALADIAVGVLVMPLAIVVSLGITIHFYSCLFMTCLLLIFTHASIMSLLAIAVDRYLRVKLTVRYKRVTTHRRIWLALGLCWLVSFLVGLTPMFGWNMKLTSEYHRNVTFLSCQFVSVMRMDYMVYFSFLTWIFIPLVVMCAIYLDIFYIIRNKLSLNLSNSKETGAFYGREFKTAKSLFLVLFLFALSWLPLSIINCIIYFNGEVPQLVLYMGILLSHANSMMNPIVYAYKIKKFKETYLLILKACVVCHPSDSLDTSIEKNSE

[3] = target: Adenosine receptor A2a (Homo sapiens, UniProt P29274); test: Displacement of [3H]MSX-2 from recombinant human A2A adenosine receptor expressed in CHO cell membranes measured after 30 mins in presence of adenosine deaminase by liquid scintillation counting method; outline: as §1
Adenosine receptor A2a, sequence (P29274 whole entry): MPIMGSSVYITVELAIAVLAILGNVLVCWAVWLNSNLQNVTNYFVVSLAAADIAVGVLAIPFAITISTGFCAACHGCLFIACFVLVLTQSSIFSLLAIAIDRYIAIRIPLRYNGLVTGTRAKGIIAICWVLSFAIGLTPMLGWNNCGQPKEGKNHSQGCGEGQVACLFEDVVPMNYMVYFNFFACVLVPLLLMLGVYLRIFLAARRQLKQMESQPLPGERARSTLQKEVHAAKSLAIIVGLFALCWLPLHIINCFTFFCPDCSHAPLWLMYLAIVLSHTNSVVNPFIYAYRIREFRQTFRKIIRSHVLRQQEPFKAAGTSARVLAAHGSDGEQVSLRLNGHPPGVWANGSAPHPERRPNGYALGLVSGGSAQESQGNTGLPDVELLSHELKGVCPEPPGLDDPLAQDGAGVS

[4] = target: T3, Adenosine receptor A2b (Homo sapiens, UniProt P29275); test: Displacement of [3H]PSB-603 from recombinant human A2B adenosine receptor expressed in CHO cell membranes measured after 75 mins in presence of adenosine deaminase by liquid scintillation counting method; outline: as §1
T3 sequence (P29275 whole entry): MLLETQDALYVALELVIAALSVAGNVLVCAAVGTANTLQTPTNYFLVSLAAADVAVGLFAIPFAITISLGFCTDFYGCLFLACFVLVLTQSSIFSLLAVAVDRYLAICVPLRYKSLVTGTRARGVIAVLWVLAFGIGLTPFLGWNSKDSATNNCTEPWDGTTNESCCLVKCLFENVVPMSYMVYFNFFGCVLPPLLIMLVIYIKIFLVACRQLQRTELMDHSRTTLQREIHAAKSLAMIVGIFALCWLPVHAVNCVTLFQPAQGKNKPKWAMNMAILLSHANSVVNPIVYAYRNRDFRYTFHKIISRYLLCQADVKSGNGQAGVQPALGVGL

[5] = target: T4, Adenosine receptor A3 (Homo sapiens) (UniProt P0DMS8); test: Displacement of [3H]PSB-11 from recombinant human A3 adenosine receptor expressed in CHO cell membranes at 1 uM measured after 45 mins in presence of adenosine deaminase by liquid scintillation counting method relative to control
T4 sequence (whole entry): T2 sequence (P0DMS8 whole entry)
Outline: (§2)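 Single-point competition binding at human AR subtype membranes, each against its own tritiated radioligand. The test compound is given at 1 μM, and the result is reported as percent inhibition of radioligand binding. The radioligand-specific footnotes give n = 3.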

[6] = species: Homo sapiens; test: Selectivity index, ratio of Ki for displacement of [3H]MSX-2 from recombinant human A2A adenosine receptor expressed in CHO cell membranes to Ki for displacement of [3H]PSB-603 from recombinant human A2B adenosine receptor expressed in CHO cell membranes
[7] = target: T5, Adenosine receptor A1 (Homo sapiens) (UniProt P30542); test: Displacement of [3H]CCPA from recombinant human A1 adenosine receptor expressed in CHO cell membranes at 1 uM measured after 90 mins in presence of adenosine deaminase by liquid scintillation counting method relative to control; outline: as §2
T5 sequence (whole entry): T1 sequence (P30542 whole entry)

Compound | Ki [1] [nM] | Ki [2] [nM] | Ki [3] [nM] | Ki [4] [nM] | inhibition [5] [%] | Ratio Ki [6] | inhibition [7] [%]
CCCn1c(=O)[nH]c2nc(-c3ccc(S(=O)(=O)N4CCN(c5ccc(O)cc5)CC4)cc3)[nH]c2c1=O | 356 | > 1000 | 96.7 | 4.3 | 21 | 20 | 
CCCn1c(=O)[nH]c2nc(-c3ccc(S(=O)(=O)N4CCN(c5ccc(F)cc5)CC4)cc3)[nH]c2c1=O | > 1000 | > 1000 | 108 | 0.644 | 38 | 170 | 14
CCCn1c(=O)[nH]c2nc(-c3ccc(S(=O)(=O)N4CCN(Cc5ccc(Br)cc5)CC4)cc3)[nH]c2c1=O | > 1000 | > 1000 | 77.8 | 0.153 | 28 | 510 | 31
CCCn1c(=O)[nH]c2nc(-c3ccc(S(=O)(=O)N4CCN(Cc5ccc(OC)c(F)c5)CC4)cc3)[nH]c2c1=O | > 1000 | > 1000 | 245 | 0.894 | 15 | 270 | 24
CCCn1c(=O)[nH]c2nc(-c3ccc(S(=O)(=O)N4CCN(c5ccccc5Br)CC4)cc3)[nH]c2c1=O | > 1000 | > 1000 | 89.5 | 0.137 | 20 | 650 | 28
CCCn1c(=O)[nH]c2nc(-c3ccc(S(=O)(=O)N4CCN(Cc5ccc(OCCO)cc5)CC4)cc3)[nH]c2c1=O | 560 | > 1000 | 241 | 12.2 | 17 | 20 | 
CCCn1c(=O)c2[nH]c(-c3ccc(S(=O)(=O)N4CCN(c5ccc(Cl)cc5)CC4)cc3)nc2n(CC)c1=O | > 1000 | > 1000 | 322 | 4.31 | 28 | 75 | 24
CCCn1c(=O)[nH]c2nc(-c3ccc(S(=O)(=O)N(C)C)cc3)[nH]c2c1=O | 190 | 1220 | 52.7 | 18.6 |  | 3 | 
CCCn1c(=O)[nH]c2nc(-c3ccc(S(=O)(=O)N4CCN(Cc5ccc(N=[N+]=[N-])cc5)CC4)cc3)[nH]c2c1=O | 492 | > 1000 | 208 | 0.244 | 32 | 850 | 
CCCn1c(=O)[nH]c2nc(-c3ccc(S(=O)(=O)N4CCN(C(=O)c5ccccc5)CC4)cc3)[nH]c2c1=O | > 1000 | > 1000 | 143 | 5.69 | 26 | 30 | 15
CCCn1c(=O)[nH]c2nc(-c3ccc(S(=O)(=O)N4CCN(Cc5ccc(OCCOCCOC)cc5)CC4)cc3)[nH]c2c1=O | 1010 | > 1000 | 314 | 7.02 | 30 | 50 | 
CCCn1c(=O)[nH]c2nc(-c3ccc(S(=O)(=O)N4CCN(Cc5ccc(F)c(OC)c5)CC4)cc3)[nH]c2c1=O | > 1000 | > 1000 | 135 | 0.629 | -5 | 220 | 25
CCCn1c(=O)[nH]c2nc(-c3ccc(S(=O)(=O)N4CCN(C)CC4)cc3)[nH]c2c1=O | 334 | > 1000 | 140 | 48.2 | 7 | 3 | 
CCCn1c(=O)[nH]c2nc(-c3ccc(S(=O)(=O)N4CCN(Cc5cccc(C)c5)CC4)cc3)[nH]c2c1=O | 795 | > 1000 | 189 | 0.397 | 17 | 480 | 
CCCn1c(=O)[nH]c2nc(-c3ccc(S(=O)(=O)N4CCN(c5ccccc5)CC4)cc3)[nH]c2c1=O | 364 | > 1000 | 122 | 0.643 | 27 | 190 | 
CCCn1c(=O)[nH]c2nc(-c3ccc(S(=O)(=O)N4CCN(Cc5cccc(OC)c5)CC4)cc3)[nH]c2c1=O | 205 | > 1000 | 131 | 1.28 | 27 | 100 | 
CCCn1c(=O)[nH]c2nc(-c3ccc(S(=O)(=O)N(C)CCc4ccccc4)cc3)[nH]c2c1=O | 1040 | > 1000 | 357 | 1.69 | 4 | 210 | 
CCCn1c(=O)[nH]c2nc(-c3ccc(S(=O)(=O)N4CCN(c5ccc(OCCO)cc5)CC4)cc3)[nH]c2c1=O | > 1000 | > 1000 | 168 | 6.08 | 23 | 30 | 24
CCCn1c(=O)[nH]c2nc(-c3ccc(S(=O)(=O)N4CCN(c5ccccc5C)CC4)cc3)[nH]c2c1=O | 419 | > 1000 | 140 | 0.432 | 25 | 320 | 
CCCn1c(=O)[nH]c2nc(-c3ccc(S(=O)(=O)N4CCN(c5ccc(Cl)c(O)c5)CC4)cc3)[nH]c2c1=O | 113 | > 1000 | 40.7 | 0.421 | 31 | 100 | 
CCCn1c(=O)[nH]c2nc(-c3ccc(S(=O)(=O)N4CCN(c5ccc(Cl)c(OC)c5)CC4)cc3)[nH]c2c1=O | 535 | > 1000 | 35.3 | 0.215 | 46 | 160 | 
